Test results taken from ChEMBL document CHEMBL5705892, “MK-2206, an allosteric Akt inhibitor, enhances antitumor efficacy by standard chemotherapeutic agents or molecular targeted drugs in vitro and in vivo” (Mol Cancer Ther, 2010).
The source made the active and inactive calls. No cut-off for these calls is given here.

Experiments:
A2780 [1] = assay: Induction of apoptosis in carboplatin pretreated human A2780 cells assessed as increase in caspase-3/7 activity measured after 24 hrs by caspase-glo 3/7 assay; format: functional, cell-based; settings: dose 0.0625-1 µM
[2] = Toxicity in human HCC70 cells xenografted CB17/icr SCID mouse assessed as body weight loss at 120 mg/kg, po administered 3 times per week for 3 weeks starting 2 hrs post-lapatinib treatment and measured during compound dosing; format: organism-based; settings: in vivo, 504 h
In short: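 HCC70 cells in 50% Matrigel/PBS injected s.c. into flank of female C.B-17/ICR-scid mice; dosing began after 3 wk, groups randomized at mean tumour 0.2 cm³ (n = 5). Lapatinib 100 mg/kg p.o. in distilled water, 5 d/wk for 3 wk; MK-2206 in 30% Captisol p.o. 3×/wk for 3 wk, given 2 h after lapatinib. Body weight and physical signs monitored throughout.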

NCI-H1993 = assay: Induction of apoptosis in human NCI-H1993 cells assessed as fold induction of capsase-3/7 activity measured after 24 to 48 hrs in presence of carboplatin by caspase-glo 3/7 assay; format: functional; settings: time 24-48 hrs
NCI-H460 [3] = assay: Antitumor activity against human NCI-H460 cells xenografted in CD1 nude mouse assessed as reduction in tumor volume at 120 mg/kg, po administered 3 times per week for 2 weeks in presence of carboplatin by caliper method; format: functional, organism-based
In short: (§1)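 NCI-H460 cells were injected s.c. in Matrigel/PBS into CD1-nude mice (female in the carboplatin study). Mice were randomized at 0.2 cm³, n = 5. Carboplatin was given at 50 mg/kg or gemcitabine at 100 mg/kg, i.v. in saline, on days 0 and 7. MK-2206 (30% Captisol) was given at 120 mg/kg po on days 0, 2, 4, 7, 9, 11. Tumors measured by caliper twice weekly.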

A2780 [4] = assay: Synergistic antiproliferative activity against human A2780 cells assessed as combination index at ED50 measured after 72 hrs in presence of carboplatin by celltiter-glo assay; format: functional
In short: (§2)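 Cells were seeded at 2–3 × 10³ per well in RPMI 1640 with 10% FBS. At 24 h, MK-2206 and the partner drug were added simultaneously at constant concentration ratios spanning each agent's IC₅₀, for 72 h. Growth was read as cellular ATP by CellTiter-Glo. CI was taken from median-effect plots of each agent alone and in combination (Chou–Talalay), at ED₅₀, ED₇₅ and ED₉₀.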

HCC1954 = assay: Synergistic antiproliferative activity against human HCC1954 cells assessed as combination index at ED50 treated 24 hrs prior to lapatinib and measured after 72 hrs by celltiter-glo assay; format: functional; settings: time 96 hrs
[5] = In vivo inhibition of AKT phosphorylation at S473 residue in human NCI-H292 cells xenografted mouse at 120 mg/kg, po administered as single dose 2 hrs post-erlotinib treatment measured after 12 hrs by Western blot analysis relative to control; format: functional
HCC70 [6] = assay: Antitumor activity against human HCC70 cells xenografted in CB17/icr SCID mouse assessed as tumor growth inhibition at 120 mg/kg, po administered 3 times per week for 3 weeks starting 2 hrs post-lapatinib treatment and measured twice a week during compound dosing by caliper method; format: functional, organism-based
In short: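 Female C.B-17/ICR-scid mice were given s.c. HCC70 cells in 50% Matrigel/50% PBS in the left flank. They were randomized at a mean tumor size of 0.2 cm³, n = 5 per group. Lapatinib (distilled water) was given at 100 mg/kg po, 5 d/wk for 3 wk. MK-2206 (30% Captisol) was given at 120 mg/kg po, 3×/wk, 2 h after lapatinib. Calipers twice weekly; volume = […] × 0.5.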

[7] = In vivo inhibition of AKT phosphorylation at S473 residue in human NCI-H292 cells xenografted mouse at 120 mg/kg, po administered as single dose measured after 12 hrs by Western blot analysis relative to control; format: functional
[8] = biological target: RAC-alpha serine/threonine-protein kinase (Homo sapiens) (UniProt P31749); assay: Inhibition of AKT in human HCC827 cells assessed as reduction in AKT phosphorylation at S473 residue at 5 umol/L measured after 5 hrs in presence of erlotinib by Western blot analysis; format: cell-based; settings: dose 5.0 µmol/L
Chain of RAC-alpha serine/threonine-protein kinase (Homo sapiens) (P31749 whole entry): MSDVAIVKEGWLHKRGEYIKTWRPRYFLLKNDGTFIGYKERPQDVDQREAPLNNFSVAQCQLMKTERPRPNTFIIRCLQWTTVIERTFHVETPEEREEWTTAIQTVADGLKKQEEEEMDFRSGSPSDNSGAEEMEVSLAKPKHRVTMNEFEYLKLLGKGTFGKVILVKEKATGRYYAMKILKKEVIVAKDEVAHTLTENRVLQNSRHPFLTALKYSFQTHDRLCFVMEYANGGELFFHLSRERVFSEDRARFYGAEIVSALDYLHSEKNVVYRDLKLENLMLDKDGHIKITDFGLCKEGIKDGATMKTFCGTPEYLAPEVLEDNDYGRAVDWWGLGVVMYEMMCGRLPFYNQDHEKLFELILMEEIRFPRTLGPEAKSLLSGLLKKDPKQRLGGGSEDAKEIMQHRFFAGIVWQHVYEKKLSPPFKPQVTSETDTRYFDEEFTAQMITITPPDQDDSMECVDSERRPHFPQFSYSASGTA

BT-474 = assay: Synergistic antiproliferative activity against docetaxel pretreated human BT-474 cells assessed as combination index at ED50 measured after 72 hrs by celltiter-glo assay; format: functional
[9] = Toxicity in human PC-3 cells xenografted CD1 nude mouse assessed as body weight loss at 120 mg/kg, po administered 3 times per week for 2 weeks starting 24 hrs post docetaxel treatment and measured on day 15; format: organism-based; settings: in vivo, 360 h, time 15 day
In short: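 Male CD1-nude mice with s.c. PC-3 tumours (50% Matrigel/50% PBS, left flank), randomized at mean 0.2 cm³, n=5/group, treated from 25 d post-implant. Body weight monitored versus vehicle-only controls.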

HCC70 [10] = assay: Synergistic antiproliferative activity against human HCC70 cells assessed as combination index at ED75 measured after 72 hrs in presence of docetaxel by celltiter-glo assay; format: functional
In short: (§3)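 Cells grown in RPMI 1640 with 10% heat-inactivated FBS at 37°C, 5% CO₂. Seeded at 2 to 3 × 10³ per well; drugs added 24 h later. […] Viability read as cellular ATP by CellTiter-Glo. CI calculated by Chou–Talalay from median-effect plots at ED50, ED75 and ED90.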

NCI-H460 [11] = assay: Antitumor activity against human NCI-H460 cells xenografted in CD1 nude mouse assessed as reduction in tumor volume at 120 mg/kg, po administered 3 times per week for 2 weeks by caliper method; format: functional, organism-based; in short: as §1
MCF7 = assay: Synergistic antiproliferative activity against human MCF7 cells assessed as combination index at ED50 measured after 72 hrs in presence of docetaxel by celltiter-glo assay; format: functional; in short: as §3
A2780 [12] = assay: Synergistic antiproliferative activity against human A2780 cells assessed as combination index at ED90 measured after 72 hrs in presence of carboplatin by celltiter-glo assay; format: functional; in short: as §2
[13] = biological target: RAC-alpha serine/threonine-protein kinase (Homo sapiens) (UniProt P31749); assay: Inhibition of AKT in human A-431 cells assessed as reduction in S6 phosphorylation at S240/S244 residues at 5 umol/L measured after 5 hrs in presence of erlotinib by Western blot analysis; format: cell-based; settings: dose 5.0 µmol/L
In short: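 Cells were lysed in Tris-HCl pH 7.5, 150 mM NaCl, 1% Triton X-100 with protease and phosphatase inhibitors. Lysates were run on SDS-PAGE, transferred to nitrocellulose and probed with phospho-specific antibodies.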

ZR-75-1 [14] = assay: Synergistic antiproliferative activity against human ZR-75-1 cells assessed as combination index at ED75 measured after 72 hrs in presence of docetaxel by celltiter-glo assay; format: functional
UMC-11 = assay: Induction of apoptosis in human UMC-11 cells assessed as fold induction of capsase-3/7 activity measured after 24 to 48 hrs in presence of carboplatin by caspase-glo 3/7 assay; format: functional; settings: time 24-48 hrs
ZR-75-1 [15] = assay: Synergistic antiproliferative activity against human ZR-75-1 cells assessed as combination index at ED50 measured after 72 hrs in presence of docetaxel by celltiter-glo assay; format: functional
SK-OV-3 = assay: Synergistic antiproliferative activity against human SK-OV-3 cells assessed as combination index at ED50 measured after 72 hrs in presence of lapatinib by celltiter-glo assay; format: functional

Cl.NC1(c2ccc(-c3nc4ccn5c(=O)[nH]nc5c4cc3-c3ccccc3)cc2)CCC1
Activity (A2780 [1]): Dose-Dependent Effect
Activity [2]: Non-Toxic
fold change (FC) (NCI-H1993): 1.2
Activity (NCI-H460 [3]): Active
CI50 (A2780 [4]): 0.49
CI50 (HCC1954): 0.18
inhibition in vivo at 120 mg/kg [5]: 79.9%
TGI (HCC70 [6]): Active
inhibition in vivo at 120 mg/kg [7]: 53.1%
inhibition [8]: Active
CI50 (BT-474): 0.8
Activity [9]: Non-Toxic
CI75 (HCC70 [10]): 0.7
Activity (NCI-H460 [11]): Active
CI50 (MCF7): 0.7
CI90 (A2780 [12]): 0.38
inhibition [13]: Active
CI75 (ZR-75-1 [14]): 0.2
fold change (FC) (UMC-11): 1.1
CI50 (ZR-75-1 [15]): 0.1
CI50 (SK-OV-3): 0.07
